Results of several laboratories.
Each line is one published result; the experiments were not run side by side.
Target: Calcium/calmodulin-dependent protein kinase type 1 (CAMK1, Homo sapiens, UniProt Q14012)

O=C(c1ccc(Nc2ncc(Cl)c(-c3ccc(Cl)s3)n2)cc1)N1CCC(N2CCCC2)CC1
remaining binding (binding, competition with immobilised ligand; 1 µM): 54%

CC1=C(C#N)C(c2ccc3c(c2)c(NC(=O)c2ccccc2C)nn3C)C(C#N)=C(C)N1
remaining binding (cell-free assay, competition with immobilised ligand; 1 µM): 98%

CN(C)c1nccc(-c2cnn3ncccc23)n1
remaining binding (binding; 1 µM): 100%

COc1cnc(Nc2cccc(S(N)(=O)=O)c2)nc1N1CCN(c2ccccc2)CC1
remaining binding (binding, competition with immobilised ligand; 1 µM): 100%

CN(CCCC(F)(F)F)c1nccc(-c2cnn3ncccc23)n1
remaining binding (binding; 1 µM): 76%

O=C1NC(c2ccccn2)Sc2ccccc21 (centres unmarked)
remaining binding (cell-free assay, competition with immobilised ligand; 1 µM): 91%

Cc1cnn2ncc(-c3ccnc(N(C)C)n3)c2c1
remaining binding (binding; 1 µM): 92%

O=C(NC[C@@H]1[C@H]2CN(C(=O)OCc3cc(C(F)(F)F)cc(C(F)(F)F)c3)C[C@@H]12)c1ccc2[nH]nnc2c1
remaining binding (cell-free assay, competition with immobilised ligand; 1 µM): 77%

O=C(NCCCN1CCOCC1)c1ccc(Nc2ncc(Cl)c(-c3ccc(Cl)s3)n2)cc1
remaining binding (binding, competition with immobilised ligand; 1 µM): 78%

CC(=O)N1CCC(c2ccc(C(=O)NC(=N)N)cc2C(F)(F)F)CC1
remaining binding (cell-free assay, competition with immobilised ligand; 1 µM): 100%

O=C(Nc1c[nH]nc1C(=O)NC1CCNCC1)c1cc(F)cc(F)c1
remaining binding (binding, competition with immobilised ligand; 1 µM): 74%

N[C@@H]1CCN(c2nccc(-c3cnn4ncccc34)n2)C1
remaining binding (binding; 1 µM): 100%

Cc1cnc(Nc2ccc(C(=O)N3CCC(N4CCCC4)CC3)cc2)nc1-c1cc2ccccc2s1
remaining binding (binding, competition with immobilised ligand; 1 µM): 30%

CN(C)c1nccc(-c2cnc3ncccn23)n1
remaining binding (binding; 1 µM): 68%

Nc1ncc2c(n1)-c1c([nH]c3ccc(C#CC4CC4)cc13)CCCC2
remaining binding (binding, competition with immobilised ligand; 1 µM): 100%

CN(c1nccc(-c2cnn3ncccc23)n1)C1CC1
remaining binding (binding; 1 µM): 82%

CN([C@@H]1CCc2c(CC(=O)O)c3ccccc3n2C1)S(=O)(=O)c1ccc(F)cc1
remaining binding (cell-free assay, competition with immobilised ligand; 1 µM): 100%

COc1cnc(Nc2cccc(S(N)(=O)=O)c2)nc1N1CCN(c2ccccc2)C(=O)C1
remaining binding (binding, competition with immobilised ligand; 1 µM): 100%

CN(C)CC#Cc1ccc(OCCCc2sc(N3CCc4cccc(C(=O)Nc5nc6ccccc6s5)c4C3)nc2C(=O)O)c(F)c1
remaining binding (cell-free assay, competition with immobilised ligand; 1 µM): 93%

C[C@@H](c1ccc(-n2cnc3c(N)ncnc32)cc1)N1CCc2nn(C)c(Cc3ccccc3)c2C1=O
remaining binding (binding, competition with immobilised ligand; 0.1 µM): 89%
